# From PubChem
# PKA-R2B activ: activators of human PKA-R2B complex | PKA-R2B holoenzyme dissociation, Cy5-IP20 fluorescence polarization; R2B truncated from residue 108, S112A mutant; 0% DMSO only, 100% 113 µM cGMP | actives 0.079% (n = 340,000) | P22694+P31323 | activation, % at 11.4 µM;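 active means activation above a cutoff set at the mean over all compounds plus 3 SD, cut at about 18% in these data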;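 further: higher means more holoenzyme dissociation and a rise in polarization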
# Target sequence (P31323 whole entry, looked up, other chains not shown, the tested form may be a part): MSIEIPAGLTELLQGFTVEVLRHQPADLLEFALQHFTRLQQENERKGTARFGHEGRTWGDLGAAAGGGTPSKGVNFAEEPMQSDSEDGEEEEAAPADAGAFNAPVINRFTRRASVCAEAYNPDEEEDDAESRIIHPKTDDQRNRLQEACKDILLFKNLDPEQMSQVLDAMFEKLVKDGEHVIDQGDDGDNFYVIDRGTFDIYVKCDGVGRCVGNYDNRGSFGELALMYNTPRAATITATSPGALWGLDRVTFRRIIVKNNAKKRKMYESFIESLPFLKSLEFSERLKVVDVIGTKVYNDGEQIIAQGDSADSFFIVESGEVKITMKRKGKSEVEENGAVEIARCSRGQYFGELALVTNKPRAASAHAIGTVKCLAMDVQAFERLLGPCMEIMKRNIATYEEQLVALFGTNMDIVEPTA
# CAL PDZ FP-1: CAL PDZ (human) peptide binding inhibition. actives 0.92% (n = 300,000). inhibition, % at 24.9 µM. purified CAL PDZ, TMR-peptide fluorescence polarization, 1 h. AID 602252;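 active means mean inhibition of at least 30% with at least half of replicates also reaching 30%; inconclusive means no clear call, values can overlap the other calls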;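 further: 0% = DMSO neutral control and 100% = excess unlabeled competitor peptide PRC23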
# NTR1 ag: activates human neurotensin receptor 1; NTR1-U2OS beta-arrestin-GFP spot imaging, agonist mode; activation, % at 20 µM; actives 0.17% (n = 330,000); AID 493036;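 active means activation at or above 40% of the spot to cytoplasm intensity ratio, with at least 20 cells analyzed; inconclusive means wells under 20 cells, flagged as cytotoxic or low count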;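 further: 0% = DMSO without peptide and 100% = 100 nM NTR1 peptide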
# PKA-R1A activ: activators of PKA-R1A complex | P00514+P68181 | PKA-R1A dissociation, Cy5-IP20 fluorescence polarization; scaled: DMSO 0%, 113 µM cGMP 100% | actives 0.083% (n = 340,000) | activation, % at 11.4 µM | AID 504707;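 active means percent activation above the mean of all tested compounds plus 3 SD, cut at about 19% in these data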;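 further: higher means more PKAc released from R1A so a rise in polarization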
# CAL PDZ FP-2: inhibitors of human CAL PDZ peptide binding; inhibition, % at 20 µM; purified CAL PDZ, TMR-peptide fluorescence polarization, 1 h; AID 504414; Q9HD26; actives 0.02% (n = 330,000);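 active means highest replicate inhibition of at least 40%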;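 further: plate controls were DMSO neutral control wells for no effect and unlabeled competitor peptide control wells for full effect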
#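 Material – purified CerCALP PDZ construct · Detection – FP readout, S and P plane fluorescence · Measure – percent inhibition from loss of millipolarization · Controls – unlabelled peptide for full inhibition, DMSO wells as neutral · Probe or stimulus – TMR-labelled reporter peptide T*-PRC34 bound in PDZ groove · Times – 1 h at RT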
# dFosB act-1: enhances mouse delta FosB homodimer DNA binding | P13346 | purified delta FosB, TAMRA-CDK5 oligo fluorescence polarization; percent of positive-control signal above neutral wells | activation, % at 25 µM | actives 0.99% (n = 340,000);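 active means mean activation above about 17%, with every replicate also reaching it, limit read from the data, passing the limit was not always enough; inconclusive means only one of the two conditions met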
# dFosB act-2: enhances mouse delta FosB homodimer binding to DNA. activation, % at 24.9 µM. AID 588690. purified delta FosB, TAMRA-CDK5 oligo fluorescence polarization; normalised: neutral wells 0, positive control 100. 2,400 tested, under 10 active. shares compounds with dFosB act-1;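 active means highest replicate activation at or above 34% and every replicate reaching that threshold; inconclusive means meets only one of the two criteria; inactive means meets neither criterion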;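 further: higher polarization means more probe DNA bound by delta FosB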
# An asterisk follows results filed as active; ? = inconclusive; / = no result given. In the library only some 2% were active in any assay of this set; here they are far more common.
SMILES,PKA-R2B activ,CAL PDZ FP-1,NTR1 ag,PKA-R1A activ,CAL PDZ FP-2,dFosB act-1,dFosB act-2
Cc1ccc(C(=O)NCc2ccco2)cc1S(=O)(=O)N1CCCC1,-16,0,0,1,-2,-6,/
COc1ccccc1CCNS(=O)(=O)c1cn(C)c(=O)n(C)c1=O,0,0,1,-4,-1,-1,/
Cc1c(C(=O)NNC(=O)c2ccccc2O)oc2ccc(Br)cc12,-2,4,/,-2,0,37*,0
Cc1ccc(CNC(=O)c2ccc(NC(=O)C3=CSCCO3)cc2)cc1,-6,-2,-1,4,-2,28*,-8
O=c1cc(O)c2ccc(O)cc2o1,-4,-2,2,0,1,-1,/
COc1cc(OC)c(NC(=O)c2sc3ncn(CC(=O)N4CCN(c5ccccn5)CC4)c(=O)c3c2C)cc1Cl,-7,-2,0,-4,-1,24*,0
Cc1nnc2ccc(-c3cccc(NC(=O)Cc4cccs4)c3)nn12,-4,3,1,-3,-8,-32,/
NC(=O)C1CCN(C(=O)C2CC(=O)N(c3ccc(F)cc3)C2)CC1 (centres undefined),-11,2,0,1,-2,4,/
Cc1ccc(-c2nnc(NCc3nc4ccccc4[nH]3)c3ccccc23)cc1S(=O)(=O)N1CCOCC1,2,-7,8,-6,-6,56*,0
COc1ccc2cc(C(=O)N3CCCC(Nc4ccc(F)cc4)C3)n(C)c2c1 (centres undefined),2,-11,1,-3,-4,-11,/
CCOc1ccccc1CNC(=O)Cn1nc(C)c2c(C)n(-c3ccc(C)cc3)nc2c1=O,5,-5,1,-3,0,53*,1
CN(C)c1nc(Nc2ccc(F)cc2)nc(Oc2ccc(F)cc2)n1,-2,-10,3,-7,-1,2,/
CCN(CC(=O)Nc1ccc(NC(C)=O)cc1)C(=O)Cc1ccc(Cl)c(Cl)c1,5,1,0,-7,-4,-10,/
CCOc1ccc(NC(=O)c2ccccc2NC(=O)c2cccnc2)cc1,4,1,0,8,-1,-5,/
CC(C)C[C@H]1CNC(=S)N1CC1CCCN1C[C@H](Cc1ccccc1)N1C[C@H](Cc2ccc(O)cc2)N(CC2CCCCC2)C1=S (some centres undefined),-4,-2,/,9,1,59*,2
CN(Cc1nc(-c2ccccc2)no1)C(=O)c1ccc2c(c1)OCO2,-11,1,-1,-8,-3,-4,/
O=C(Nc1ccc(F)cc1)Nc1nnc(Cc2ccccc2F)s1,13,-3,2,5,/,21*,-1
COc1cc2[nH]c(=O)c(C(=O)NCCCN3CCOCC3)c(O)c2cc1OC,0,-10,2,8,/,33*,2
CSc1ccc(S(=O)(=O)NCC(=O)OCCOc2ccccc2)cc1[N+](=O)[O-],-18,0,3,-4,-2,28*,0
COc1ccc2cc3cc(C(=O)NCc4ccc5c(c4)OCO5)oc3nc2c1,8,0,-1,0,-1,17*,-1
O=S(=O)(Nc1ccc2c(c1)nc1n2CCN(Cc2ccccc2)C1)c1ccccc1,2,/,9,-6,-3,24*,-3
O=C(Nc1nccs1)c1cn(-c2ccccc2)nc1-c1ccncc1,-3,5,-1,4,-4,36*,1
COc1ccc(S(=O)(=O)NCC(c2ccc(F)cc2)N2CCN(C)CC2)cc1 (centres undefined),-2,4,2,-8,-1,-1,/
COc1ccc(-n2nc3c(N4CCC(C(=O)NCc5cccc(C)c5)CC4)nnc(C)c3c2C)cc1,-3,-1,19,-15,-2,?,/
COc1ccc(CNC(=S)Nc2cccc(Cl)c2)cc1,/,/,-1,/,/,/,/
SMILES,PKA-R2B activ,CAL PDZ FP-1,NTR1 ag,PKA-R1A activ,CAL PDZ FP-2,dFosB act-1,dFosB act-2
COc1ccc(Br)cc1CNC(=O)CN1C(=O)C(c2ccccc2)Oc2cccnc21 (centres undefined),-5,/,5,-4,-1,27*,1
CCCCc1ccc(NC(=O)N2CCN(c3cc(C)nc4ccccc34)CC2)c(C)c1,-5,-3,22,-3,0,37*,3
Cc1cc(C)c2nc(-c3ccccn3)cc(C(=O)NCc3ccc(S(N)(=O)=O)cc3)c2c1,/,2,0,/,0,65*,-1
Cc1ccc2[nH]c(=O)c(-c3nc4cc(C)ccn4c3NCc3ccco3)cc2c1,7,-1,0,7,-2,32*,-5
CC(=O)c1c(C)oc2ccc(NS(=O)(=O)c3ccc(C)cc3)cc12,1,-5,2,-3,-2,-1,/
COc1ccccc1NC(=O)Cn1nnc(C(=O)NCc2cccs2)c1N,9,1,3,-9,-2,22*,-7
Cc1ccc(NC(=O)COC(=O)C2(CC(=O)NC(C)C)CCCC2)cc1C,0,-8,-2,-4,0,-4,/
CC(=O)c1ccc(NC(=O)CSc2nnc(NC(=O)C3CC3)s2)cc1,-10,-1,2,2,-1,14,/
Nc1c(N(CCC2=CCCCC2)C(=O)COc2ccc(F)cc2Cl)c(=O)[nH]c(=O)n1Cc1ccccc1,-5,-3,/,5,0,29*,1
CCN(C(=S)Nc1cccc2ccccc12)c1ccccc1,8,/,/,3,/,/,/
CCOc1ccc(CNC(=O)Cn2c(=O)c3cccn3c3ccccc32)cc1,6,-1,1,-16,-1,41*,-1
Cc1ccc2nc(NC(=O)c3ccc(N4C(=O)CCC4=O)cc3)sc2c1,6,-1,0,8,0,1,/
O=C(COc1ncnc2ccccc12)Nc1cc(S(=O)(=O)N2CCOCC2)ccc1Cl,13,0,2,-6,-2,46*,2
OC(COC(c1ccc(Cl)cc1)c1ccc(Cl)cc1)CN1CCCC1 (centres undefined),2,-2,2,-4,-2,-3,/
COc1ccc(Nc2cc(C)c3c(O)cccc3n2)cc1,-1,1,2,4,1,?,/
O=C(COc1ccc(Cl)cc1Cl)NNC(=S)Nc1ccc(F)cc1,-9,-3,1,-3,-1,-5,/
Cc1ccc(C(=O)N/N=C\c2cc3c(cc2Br)OCO3)cn1,-13,2,0,-5,-2,7,/
